{
  "source": "ChEMBL document CHEMBL1125740",
  "about": "“Heterocyclic quinones. 17. A new in vivo active antineoplastic drug: 6,7-bis(1-aziridinyl)-4-[[3-(N,N-dimethylamino)propyl]amino]-5,8- quinazolinedione” (J Med Chem, 1991)",
  "key": {"[1]": {"test": "Compound was evaluated in vivo for antitumor activity against Glasgow osteogenic sarcoma after injecting the compound intravenously for optimal dose", "format": "functional, Mus musculus", "procedure,_shortened": "(§1)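 Glasgow osteogenic sarcoma in C57Bl/6-derived hosts: 30-60 mg fragments implanted sc by trocar on day 0. Drug given iv on days 3, 6 and 9, 7 mice per group. Tumors measured by caliper. Median tumor burden recorded on day 10. Body weight change per mouse recorded at nadir. Toxicity-related deaths counted.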"}, "[2]": {"test": "Compound was evaluated in vivo for antitumor activity against Glasgow osteogenic sarcoma after injecting the compound intravenously for total dose.", "format": "functional, Mus musculus", "procedure,_shortened": "as §1"}, "L1210 [3]": {"system": "L1210", "test": "Inhibitory activity against L1210 cell growth", "format": "functional, cell-based", "conditions": "Mus musculus", "procedure,_shortened": "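L1210 cells were grown in RPMI 1640 with 2 mM glutamine and 20% heat-inactivated horse serum at 37 °C under 5% CO2. Drug was added in DMSO (0.5% final) to exponential cells seeded at 0.8×10^5 cells/mL. Coulter counts were done in triplicate at 48 h. IC50 was taken from a regression of probit % growth inhibition against log dose, from one experiment.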"}, "M5076": {"system": "M5076", "test": "Compound was evaluated in vivo for antitumor activity against M5076 after injecting the compound intravenously for total dose.", "format": "functional, Mus musculus"}, "L1210 [4]": {"system": "L1210", "test": "Compound was evaluated in vivo for antitumor activity after intraperitoneal administration against L1210(935) for mortality range at an optimal dose of 0.25 mg/kg/injection at 1,4,7,11day schedule.", "format": "functional, Mus musculus", "procedure,_shortened": "(§2)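 L1210 leukemia, maintained in DBA/2 mice, was given ip as 10⁵ cells on day 0 to F1 hybrid or strain-of-origin mice over 18 g, in groups of 8. Dosing was ip from day 1, and mortality was checked daily. Median day of death counts dying mice only. %ILS = 100×(treated − control median day of death)/control median. Tumor-free survivors were counted on day 60. Weight change is g/mouse at nadir.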"}, "L1210 [5]": {"system": "L1210", "test": "Compound was evaluated in vivo for antitumor activity after intraperitoneal administration against L1210(935) for mortality range at an optimal dose of 0.2 mg/kg/injection at 1-4 day schedule.", "format": "functional, Mus musculus", "procedure,_shortened": "as §2"}, "L1210 [6]": {"system": "L1210", "test": "Compound was evaluated in vivo for antitumor activity after intraperitoneal administration against L1210(935) for mortality range at an optimal dose of 0.5 mg/kg/injection at 1 day schedule.", "format": "functional, Mus musculus", "procedure,_shortened": "as §2"}, "L1210 [7]": {"system": "L1210", "test": "Compound was evaluated in vivo for antitumor activity after intraperitoneal administration against L1210(935) for total dose at an optimal dose of 1 mg/kg/injection at 1 day schedule.", "format": "functional, Mus musculus", "procedure,_shortened": "as §2"}, "L1210 [8]": {"system": "L1210", "test": "Compound was evaluated in vivo for antitumor activity after intraperitoneal administration against L1210(935)for change in body weight at an optimal dose of 0.125 mg/kg/injection at 1,4,7,11day schedule.", "format": "functional, Mus musculus", "procedure,_shortened": "as §2"}, "L1210 [9]": {"system": "L1210", "test": "Compound was evaluated in vivo for antitumor activity after intraperitoneal administration against L1210(935)for change in body weight at an optimal dose of 0.4 mg/kg/injection at 1-4 day schedule.", "format": "functional, Mus musculus", "procedure,_shortened": "as §2"}, "L1210 [10]": {"system": "L1210", "test": "Compound was evaluated in vivo for antitumor activity after intraperitoneal administration against L1210(935) for median day of death at an optimal dose of 1 mg/kg/injection at 1 day schedule.", "format": "functional, Mus musculus", "procedure,_shortened": "as §2"}, "L1210 [11]": {"system": "L1210", "test": "Compound was evaluated in vivo for antitumor activity after intraperitoneal administration against L1210(935) for tumor free survivors at an optimal dose of 0.25 mg/kg/injection at 1,4,7,11 day schedule.", "format": "functional, Mus musculus", "procedure,_shortened": "as §2"}, "[12]": {"test": "Compound was evaluated in vivo for antitumor activity against Lewis Lung cercinoma after injecting the compound intravenously for optimal dose", "format": "functional, Mus musculus", "procedure,_shortened": "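Lewis lung carcinoma: 10^6 cells implanted im into C57Bl/6-derived hosts. Drug given iv on days 5, 9 and 13, 10 mice per group. Median tumor burden and weight nadir recorded. Survivors were killed on day 19, and their lungs were fixed in Fekete solution so that macroscopic metastases could be counted.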"}, "[13]": {"test": "Compound was evaluated in vivo for antitumor activity against Lewis Lung cercinoma after injecting the compound intravenously for percent T/C (value in parentheses indicates the day of evaluation)", "format": "functional, Mus musculus"}, "P388 [14]": {"system": "P388", "test": "Compound was evaluated in vivo for antitumor activity after intraperitoneal administration against P388 (1303) for change in body weight at an optimal dose of 0.75 mg/kg/injection", "format": "functional, Mus musculus"}, "P388 [15]": {"system": "P388", "test": "Compound was evaluated in vivo for antitumor activity after intraperitoneal administration against P388 (1313) for mortality range at an optimal dose of 0.2 mg/kg/injection", "format": "functional, Mus musculus"}, "P388 [16]": {"system": "P388", "test": "Compound was evaluated in vivo for antitumor activity after intraperitoneal administration against P388/L-PAM(14) for % increase in life span at an optimal dose of 1 mg/kg/injection", "format": "functional", "conditions": "Mus musculus, P388, ip"}, "P388 [17]": {"system": "P388", "test": "Compound was evaluated in vivo for antitumor activity after intraperitoneal administration against P388/L-PAM(14) for mortality range at an optimal dose of 0.125 mg/kg/injection at 1,4,7,11 day schedule.", "format": "functional, Mus musculus"}, "P388 [18]": {"system": "P388", "test": "Compound was evaluated in vivo for antitumor activity after intraperitoneal administration against P388/L-PAM(12) for change in body weight at an optimal dose of 0.75 mg/kg/injection", "format": "functional, Mus musculus"}, "P388 [19]": {"system": "P388", "test": "Compound was evaluated in vivo for antitumor activity after intraperitoneal administration against P388/L-PAM(12) for % increase in life span at an optimal dose of 0.75 mg/kg/injection", "format": "functional", "conditions": "Mus musculus, P388, ip"}, "P388 [20]": {"system": "P388", "test": "Compound was evaluated in vivo for antitumor activity after intraperitoneal administration against P388 (1303) for total dose at an optimal dose of 0.75 mg/kg/injection", "format": "functional, Mus musculus"}, "P388 [21]": {"system": "P388", "test": "Compound was evaluated in vivo for antitumor activity after intraperitoneal administration against P388 (1303) for median day of death at an optimal dose of 0.75 mg/kg/injection", "format": "functional, Mus musculus"}, "P388 [22]": {"system": "P388", "test": "Compound was evaluated in vivo for antitumor activity after intraperitoneal administration against P388/L-PAM(14) for total dose at an optimal dose of 0.5 mg/kg/injection at one day schedule.", "format": "functional, Mus musculus"}, "P388 [23]": {"system": "P388", "test": "Compound was evaluated in vivo for antitumor activity after intraperitoneal administration against P388/L-PAM(14) for % increase in life span at an optimal dose of 0.1 mg/kg/injection at 1,2,3,4 day schedule.", "format": "functional", "conditions": "Mus musculus, P388, ip"}, "P388 [24]": {"system": "P388", "test": "Compound was evaluated in vivo for antitumor activity after intraperitoneal administration against P388/L-PAM(14) for % increase in life span at an optimal dose of 0.25 mg/kg/injection at 1,4,7,11 day schedule.", "format": "functional", "conditions": "Mus musculus, P388, ip"}, "P388 [25]": {"system": "P388", "test": "Compound was evaluated in vivo for antitumor activity after intraperitoneal administration against P388/L-PAM(14) for mortality range at an optimal dose of 0.5 mg/kg/injection at one day schedule.", "format": "functional, Mus musculus"}, "P388 [26]": {"system": "P388", "test": "Compound was evaluated in vivo for antitumor activity after intraperitoneal administration against P388/L-PAM(14) for % increase in life span at an optimal dose of 0.4 mg/kg/injection at 1,2,3,4 day schedule.", "format": "functional", "conditions": "Mus musculus, P388, ip"}, "P388 [27]": {"system": "P388", "test": "Compound was evaluated in vivo for antitumor activity after intraperitoneal administration against P388 (1313) for change in body weight at an optimal dose of 1 mg/kg/injection", "format": "functional, Mus musculus"}, "B16": {"system": "B16", "test": "Compound was evaluated in vivo for antitumor activity against B16 melanoma after injecting the compound intravenously for toxicity related death.", "format": "functional, Mus musculus", "procedure,_shortened": "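30-60 mg tumor fragments implanted sc by trocar on day 0 into C57Bl/6-derived hosts (B16) or C3H/He-derived hosts (16/C). Drug given iv on days 6, 9 and 13 (B16) or 6, 9 and 12 (16/C), 10 mice per group. Tumors measured by caliper. T/C % taken from median tumor burden of treated vs control groups on day 15 (B16) or day 14 (16/C). Body weight change per mouse recorded at nadir.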"}},
  "note": "“And” between values parts separate entries of the source, which are not always exact repeats. Identical values can stand only once.",
  "data": [
    {"smiles": "CN(C)CCCNc1ncnc2c1C(=O)C(N1CC1)=C(N1CC1)C2=O", "values": [
      {"measurement": "Optimal dose", "setting": "[1]", "result": 0.36, "unit": "mg/kg"},
      {"measurement": "Total dose", "setting": "[2]", "result": 1.08, "unit": "mg/kg"},
      {"measurement": "IC50", "setting": "L1210 [3]", "result": "0.00102 µg/mL and 2.7 nM"},
      {"measurement": "Total dose", "setting": "M5076", "result": 4, "unit": "mg/kg"},
      {"measurement": "Mortality", "setting": "L1210 [4]", "result": 14, "unit": "days"},
      {"measurement": "Mortality", "setting": "L1210 [5]", "result": 14, "unit": "days"},
      {"measurement": "Mortality", "setting": "L1210 [6]", "result": 16, "unit": "days"},
      {"measurement": "Total dose", "setting": "L1210 [7]", "result": 1, "unit": "mg/kg"},
      {"measurement": "Change in body weight", "setting": "L1210 [8]", "result": 2.7, "unit": "g mouse-1"},
      {"measurement": "Change in body weight", "setting": "L1210 [9]", "result": 0.3, "unit": "g mouse-1"},
      {"measurement": "Median day of death", "setting": "L1210 [10]", "result": 14},
      {"measurement": "Survivors", "setting": "L1210 [11]", "result": 0},
      {"measurement": "Optimal dose", "setting": "[12]", "result": "0.4 mg/kg and 0.2 mg/kg"},
      {"measurement": "T/C", "setting": "[13]", "result": 81, "unit": "%"},
      {"measurement": "Change in body weight", "setting": "P388 [14]", "result": 3.2, "unit": "g mouse-1"},
      {"measurement": "Optimal dose", "setting": "P388 [15]", "result": 28, "unit": "mg/kg"},
      {"measurement": "ILS at 1 mg/kg", "setting": "P388 [16]", "result": 36, "unit": "%"},
      {"measurement": "Mortality", "setting": "P388 [17]", "result": 27, "unit": "days"},
      {"measurement": "Change in body weight", "setting": "P388 [18]", "result": -1, "unit": "g mouse-1"},
      {"measurement": "ILS at 0.75 mg/kg", "setting": "P388 [19]", "result": 19, "unit": "%"},
      {"measurement": "Optimal dose", "setting": "P388 [20]", "result": 0.75, "unit": "mg/kg"},
      {"measurement": "Median day of death", "setting": "P388 [21]", "result": 18.5},
      {"measurement": "Total dose", "setting": "P388 [22]", "result": 0.5, "unit": "mg/kg"},
      {"measurement": "ILS at 0.1 mg/kg", "setting": "P388 [23]", "result": 0, "unit": "%"},
      {"measurement": "ILS at 0.25 mg/kg", "setting": "P388 [24]", "result": 18, "unit": "%"},
      {"measurement": "Mortality", "setting": "P388 [25]", "result": 22, "unit": "days"},
      {"measurement": "ILS at 0.4 mg/kg", "setting": "P388 [26]", "result": 43, "unit": "%"},
      {"measurement": "Change in body weight", "setting": "P388 [27]", "result": -0.5},
      {"measurement": "Toxicity", "setting": "B16", "result": 0}
    ]}
  ]
}
